Assay results published in ChEMBL document CHEMBL1135571, “Synthesis and optimization of a new family of type 3 17 beta-hydroxysteroid dehydrogenase inhibitors by parallel liquid-phase chemistry” (J Med Chem, 2002).
Values joined by “and” are separate entries in the source; they are usually repeats but may differ in a detail not shown here. Equal values may be shown once.

Columns and labels:
[1] = target: T1, 17-beta-hydroxysteroid dehydrogenase type 3 (Homo sapiens, UniProt P37058); assay: Ability to inhibit the Type-3 17-beta- hydroxysteroid dehydrogenase activity transfected in human embryonic kidney (HEK)-293 cells experiment 2; format: cell-based, HEK293
T1 sequence (P37058 whole entry): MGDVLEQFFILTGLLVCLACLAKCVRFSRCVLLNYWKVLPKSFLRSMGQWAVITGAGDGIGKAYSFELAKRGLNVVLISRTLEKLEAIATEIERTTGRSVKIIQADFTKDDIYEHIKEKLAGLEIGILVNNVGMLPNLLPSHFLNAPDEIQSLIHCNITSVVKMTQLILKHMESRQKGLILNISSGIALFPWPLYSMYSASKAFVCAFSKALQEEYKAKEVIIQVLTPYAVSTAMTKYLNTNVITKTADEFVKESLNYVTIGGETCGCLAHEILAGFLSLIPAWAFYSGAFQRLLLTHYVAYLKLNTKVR

[2] = target: T1, 17-beta-hydroxysteroid dehydrogenase type 3; assay: Ability to inhibit the Type-3 17-beta- hydroxysteroid dehydrogenase activity transfected in human embryonic kidney (HEK)-293 cells experiment 3; format: cell-based, HEK293
[3] = Proliferative activity against Shionogi (AR+) cells at 1 uM concentration; format: functional
[4] = Proliferative activity against Shionogi (AR+) cells at 0.1 uM concentration; format: functional
[5] = target: T1, 17-beta-hydroxysteroid dehydrogenase type 3; assay: Concentration to inhibit 50% activity of the Type-3 17-beta- hydroxysteroid dehydrogenase
Summary of the method: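 Microsomal fraction from HEK-293 cells transfected with type 3 17β-HSD, prepared by sonication and differential centrifugation (10 000g, then 100 000g) in 50 mM sodium phosphate pH 7.4, 20% glycerol, 1 mM EDTA. Incubated at 37 °C with 5 mM NADPH, 0.05 μM [14C]Δ4-dione and a range of inhibitor concentrations. Labeled testosterone formed is measured; IC50 is computed from the 50% inhibition point.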

[6] = Proliferative activity against Shionogi(AR+) cells at 0.1 uM concentration; format: functional
[7] = Proliferative activity against Shionogi(AR+) cells at 1 uM concentration; format: functional
[8] = target: T1, 17-beta-hydroxysteroid dehydrogenase type 3; assay: The ability to inhibit the Type-3 17-beta- hydroxysteroid dehydrogenase activity in transfected human embryonic kidney (HEK)-293 cells experiment 3; format: cell-based, HEK293
Summary of the method: (§1)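 Type 3 17β-HSD expressed by calcium phosphate transfection in HEK-293 cells. Cells sonicated in 50 mM sodium phosphate pH 7.4 with 20% glycerol and 1 mM EDTA, then spun at 10 000g for 1 h; the 100 000g microsomal pellet is the enzyme source. Assay at 37 °C in the same buffer with 5 mM NADPH and 0.05 μM [14C]Δ4-dione. Labeled testosterone formed is measured; […].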

[9] = target: T1, 17-beta-hydroxysteroid dehydrogenase type 3; assay: The ability to inhibit the Type-3 17-beta- hydroxysteroid dehydrogenase activity in transfected human embryonic kidney (HEK)-293 cells experiment 2; format: cell-based, HEK293; summary of the method: as §1

In the case of `C[C@]12CCC(=O)C=C1CC[C@@H]1[C@@H]2CC[C@]2(C)C(=O)CC[C@@H]12` [ANDROSTENEDIONE], the IC50 [1] is reported as 650 nM and the IC50 [2] is reported as 489 nM.

`C[C@]12CC[C@](O)(CN(CC3CCCCC3)C(=O)C3CC3)CC1CC[C@@H]1[C@@H]2CC[C@]2(C)C(=O)CC[C@@H]12` (stereo partly drawn) showed an inhibition at 1 µM [3] of 0%, an inhibition at 0.1 µM [4] of 1% and an IC50 [5] of 85 nM.

Compound `CCCCN(CC1C2CC3CC(C2)CC1C3)C[C@@]1(O)CC[C@@]2(C)C(CC[C@@H]3[C@@H]2CC[C@]2(C)C(=O)CC[C@@H]32)C1` (stereo partly drawn) has an inhibition at 0.1 µM [6] of 3%, an inhibition at 1 µM [7] of 7% and an IC50 [5] of 80 nM.

With `C[C@]12CC[C@](O)(Cc3ccccc3)CC1CC[C@@H]1[C@@H]2CC[C@]2(C)C(=O)CC[C@@H]12` (stereo partly drawn) the inhibition at 0.1 µM [6] was 27%, the inhibition at 1 µM [7] was 100% and the IC50 [8] was 98 nM.

With `CCCC(=O)N(CC1C2CC3CC(C2)CC1C3)C[C@@]1(O)CC[C@@]2(C)C(CC[C@@H]3[C@@H]2CC[C@]2(C)C(=O)CC[C@@H]32)C1` (stereo partly drawn) the inhibition at 1 µM [3] was 96%, the inhibition at 0.1 µM [4] was 7% and the IC50 [5] was 35 nM and 57 nM.

`CCCCCCCCN(C[C@@]1(O)CC[C@@]2(C)C(CC[C@@H]3[C@@H]2CC[C@]2(C)C(=O)CC[C@@H]32)C1)C(=O)C1CC1` (stereo partly drawn) gave an inhibition at 1 µM [3] of 0%, an inhibition at 0.1 µM [4] of 0% and an IC50 [9] of 57 nM.

In the case of `C[C@]12CC[C@@]3(CC1CC[C@@H]1[C@@H]2CC[C@]2(C)C(=O)CC[C@@H]12)CN(CC(CN1CCOCC1)OC(=O)CCC1CCCC1)C(=O)O3` (stereo partly drawn), the inhibition at 0.1 µM [6] is reported as 4%, the inhibition at 1 µM [7] is reported as 6% and the IC50 [5] is reported as 74 nM.

`C[C@]12CC[C@@H](O)C[C@H]1CC[C@@H]1[C@@H]2CC[C@]2(C)C(=O)CC[C@@H]12` [ETIOCHOLANOLONE] showed an inhibition at 0.1 µM [6] of 14%, an inhibition at 1 µM [7] of 2% and an IC50 [8] of 182 nM.
